Published values pooled from the literature.
Protocols differ between the studies behind these lines.
Observed: cell growth or viability

CCn1c(=O)c(-c2ccc(-c3cncs3)cc2Cl)cc2cnc(Nc3ccc(N4CCN(C)CC4)cc3)nc21  IC50 (BXPC-3; MTT; 24 h): 3.03 µM
CCN1C(=O)N(c2c(F)c(OC)cc(OC)c2F)Cc2cnc3[nH]c(CN4CCOCC4)cc3c21  IC50 (MFE-296; ATP luminescence; 96 h): 0.056 µM
CC(C)C[C@H](NC(=O)[C@H](Cc1ccccc1)NC(=O)c1cnccn1)B(O)O  IC50 (SK-N-FI; ATP luminescence): 0.013 µM
C=C(C)[C@@H]1CC[C@]2(C(=O)O)CC[C@]3(C)[C@H](CC[C@@H]4[C@@]5(C)CC[C@H](O)C(C)(C)[C@@H]5CC[C@]43C)[C@@H]12  IC50 (DLD-1; 48 h): 20 µM
CC[C@]1(O)C[C@H]2CN(CCc3c([nH]c4ccccc34)[C@@](C(=O)OC)(c3cc4c(cc3OC)N(C=O)[C@H]3[C@@](O)(C(=O)OC)[C@H](OC(C)=O)[C@]5(CC)C=CCN6CC[C@]43[C@@H]65)C2)C1  IC50 (BXPC-3; fluorescence; 72 h): 0.002 µM
COc1cc(Nc2nccc(-c3cnn4nc(OC)ccc34)n2)cc(C(F)(F)F)c1  IC50 (DLD-1; ATP luminescence): 0.53 µM
Nc1ccn([C@@H]2O[C@H](CO)[C@@H](O)C2(F)F)c(=O)n1  IC50 (BXPC-3; MTT): 0.028 µM
Cc1cnc(NC2CCOCC2)nc1-n1cnc(C(=O)NC(CN)c2cc(F)cc(Cl)c2)c1 (centres unmarked)  IC50 (U-2973; MTS): 0.3 µM
COc1cccc2c1C(=O)c1c(O)c3c(c(O)c1C2=O)C[C@@](O)(C(=O)CO)C[C@@H]3O[C@H]1C[C@H](N)[C@H](O)[C@H](C)O1  IC50 (SK-MEL; neutral red; 48 h): 0.7 µg/mL
C=C(C)C(=O)Nc1ccc(-c2c(-c3ccc(Oc4nccc(C)n4)c(F)c3)c3c(N)ncnc3n2C)cc1  IC50 (MFE-296; ATP luminescence; 96 h): 0.00996 µM
CC(C)n1ncnc1-c1cn2c(n1)-c1ccc(O[C@@H](C)C(N)=O)cc1OCC2  IC50 (SW48; ATP luminescence; 96 h): 0.021 µM
CCN(CC)CCCC(C)Nc1cnc(C(=O)Nc2cc(F)cc3cccnc23)cn1 (centres unmarked)  IC50 (BXPC-3; MTT): 7.3 µM
CNc1ncc2cc(-c3ccc(-c4cccc(C)n4)cc3Cl)c(=O)n(C[C@H]3OC[C@H](N)CO3)c2n1  IC50 (BXPC-3; MTT; 24 h): 20.3 µM
CN(C(=O)COC(=O)/C=C/c1cccc([N+](=O)[O-])c1)C1CCS(=O)(=O)C1 (centres unmarked)  IC50 (DLD-1; ATP luminescence; 48 h): 1.6 µM
